Bioassay records (PubChem)
MrgX1 agonist: agonists of human MrgX1 receptor, primary screen, HEK293 cells, Fluo-4 calcium flux. Fluo-4 calcium fluorescence, agonist mode; hits give high values. B-score at 10 µM. 310,000 tested, 0.44% active;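 active = calcium response B-score plate-corrected fluorescence ratio at least 3 library SD, with starting fluorescence B-score inside 5 SD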
Target sequence (Q96LB2 whole entry, looked up): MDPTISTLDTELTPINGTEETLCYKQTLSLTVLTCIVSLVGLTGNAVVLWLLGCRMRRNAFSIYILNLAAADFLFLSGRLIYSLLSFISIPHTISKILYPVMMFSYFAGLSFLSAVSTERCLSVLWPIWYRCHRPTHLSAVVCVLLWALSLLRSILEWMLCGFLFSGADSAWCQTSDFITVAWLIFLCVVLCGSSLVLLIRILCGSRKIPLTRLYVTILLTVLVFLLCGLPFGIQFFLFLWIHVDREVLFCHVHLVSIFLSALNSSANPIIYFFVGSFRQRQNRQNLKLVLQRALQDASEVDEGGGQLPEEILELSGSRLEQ
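times = overnight plating, then 30 min 37 °C plus 30 min room-temperature dye loading | assay system = stable human MrgX1 HEK293 cell line | input = fifteen thousand cells per well | signal = kinetic calcium dye fluorescence, Fluo-4 NW | dosing = compound delivered in addition one of three | read-out = B-scored fluorescence response ratio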
MrgX1 antag: antagonists of human MrgX1 receptor, primary screen, HEK293 cells, Fluo-4 calcium flux; BAM8-22 antagonism; hits give low values; B-score at 10 µM; 310,000 tested, 1.3% active;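 active = calcium-response B-score plate-corrected more than 3 library SD below zero, starting fluorescence within 5 deviations, no agonist response on first addition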;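 note: peak minus trough fluorescence over baseline after final BAM8-22 challenge near maximal dose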
RGS4 inh: RGS4 inhibitors, primary screen, cell-based, HEK293 M3R inducible RGS4, calcium flux. AID 463165, 2010. Fluo-4 calcium flux; hits give high values; triggered by carbachol at its EC20. B-score at 10 µM. Regulator of G-protein signaling 4 (Homo sapiens), P49798. 310,000 tested, 0.45% active;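 active = B-score, a plate-corrected calcium signal, over three deviations above library mean, with baseline fluorescence within five deviations of library mean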;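 note: RGS4 expression induced by doxycycline in cells with stable M3 receptor; B-score is computed from the integrated fluorescence ratio over baseline after carbachol; higher B-score means a larger calcium signal and so more RGS4 inhibition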
Target sequence (P49798 whole entry, looked up): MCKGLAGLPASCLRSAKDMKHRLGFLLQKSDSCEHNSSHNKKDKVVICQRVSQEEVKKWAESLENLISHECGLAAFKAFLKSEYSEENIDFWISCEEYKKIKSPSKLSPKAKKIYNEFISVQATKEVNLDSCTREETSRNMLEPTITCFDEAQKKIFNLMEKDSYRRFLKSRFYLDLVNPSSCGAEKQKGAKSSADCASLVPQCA
MrgX1 allo act: positive allosteric modulators of MrgX1, primary screen, HEK293 cells, Fluo-4 calcium flux; Mas-related G-protein coupled receptor member X1 (Homo sapiens), Q96LB2; FDSS; hits give high values; B-score at 10 µM; 310,000 tested, 0.63% active; AID 588675, 2011;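 active = plate-corrected calcium response at least 3 library SD above typical, normal starting fluorescence, not activating the receptor alone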;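 note: compound read alongside a low EC10 to EC30 dose of BAM8-22 agonist; peak minus trough fluorescence over baseline measured at the second addition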
RGS4 pot: RGS4 potentiators or activators, primary screen, cell-based, HEK293 M3R inducible RGS4, calcium flux; 310,000 tested, 0.92% active; carbachol calcium flux Fluo4; hits give low values; B-score at 10 µM;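 active = B-score of the integrated calcium signal more than 4 SD below the library mean, with starting fluorescence not abnormally high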;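 note: negative B-score means reduced calcium response which marks RGS4 activation or potentiation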
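test system = M3R-expressing HEK293 line, RGS4 induced by doxycycline | probe or stimulus = carbachol at ECmax as muscarinic agonist stimulus | timing = dye loading 30 min 37 °C, buffer rest 30 min RT | signal = calcium dye Fluo4 fluorescence | evaluation = B score from integrated fluorescence ratio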
RGS4 inh valid: enhanced carbachol calcium response, M3R/RGS4 cells, RGS4 inhibitor project, cell-based, validation screen, HEK293 M3R/RGS4, calcium flux. shares compounds with RGS4 inh. AID 492999, 2010. carbachol calcium Fluo-4 fluorescence; carbachol added at its EC20; 0 = buffer wells, 100 = carbachol control. calcium response, % at 10 µM. 1,700 tested, 65% active;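 active = duplicate-averaged calcium response above the buffer-only control mean plus 5 SD of those controls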;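 note: integrated fluorescence ratio F max minus min over baseline F0; higher response in RGS4-induced cells means RGS4 inhibition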
RGS4 uninduced: carbachol calcium response in non-induced M3R cells, confirmation, counter-screen for RGS4 inhibitor project, cell-based, HEK293 M3R. shares compounds with RGS4 inh. carbachol calcium Fluo-4; submaximal (EC20) carbachol stimulus; buffer wells 0%, carbachol control wells 100%. activity (percent), % at 10 µM. 1,900 tested, 20% active. AID 493000, 2010; call rule not given here;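 note: RGS4 induction absent so cells express M3R without RGS4; higher means more calcium signal and flags a non-specific hit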
M3R basal Ca ctr: second RGS4 inhibitor counter-screen in uninduced cells lacking carbachol. HEK293 M3R/RGS4 non-induced, Fluo-4 calcium, no carbachol; normalised: buffer wells 0%, carbachol wells 100%. 1,900 tested, 22% active. shares compounds with RGS4 inh. calcium response (agonist-mode artifact), % at 10 µM;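 active = duplicate-averaged calcium rise in uninduced cells above buffer wells' mean plus 5 SD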
Starred values were filed as active, the others as inactive; i = inactive; nt = no result given. Hits are enriched below; roughly 3.5% of the tested compounds scored in any of these assays.

SMILES	MrgX1 agonist	MrgX1 antag	RGS4 inh	MrgX1 allo act	RGS4 pot	RGS4 inh valid	RGS4 uninduced	M3R basal Ca ctr
CCC(=O)Nc1ccc(C=C(C(C)=O)C(C)=O)cc1	i	i	5*	i	i	56%*	29%*	16%*
O=c1c2ccccc2nc2c3ccccc3c(NCc3ccccn3)nn12	i	i	14*	i	i	12%*	i	i
COc1ccccc1CN(Cc1cc2cc(C)ccc2[nH]c1=O)Cc1nnnn1Cc1ccco1	i	i	i	i	i	nt	i	i
Cc1ccc(NC(=O)CN(C)C(=O)Cn2cc(C(F)(F)F)cc(Cl)c2=O)cc1	i	i	5.5*	i	i	i	i	i
COc1ccc(CNC(=O)C(c2ccco2)N(Cc2cccs2)C(=O)Cc2cccs2)cc1 (stereo not given)	i	i	i	i	i	nt	nt	nt
CCCOc1ccc(/C=c2\sc3ncnn3c2=O)cc1	i	i	5.8*	i	i	9.0%*	49%*	14%*
CC1(C)CC(=O)C(C(C2=C(O)CC(C)(C)CC2=O)c2cccc(O)c2)C(=O)C1 (stereo not given)	i	i	nt	i	nt	nt	nt	nt
CC(C)CCNC(=O)CN(Cc1ccccc1)C(=O)CCC(=O)Nc1ccccn1	i	i	i	i	i	nt	nt	nt
CCCCC1=CC2=C(c3ccco3)C(=O)C(C)(OC(=O)c3ccc(OC)cc3)C(=O)C2=CN1c1ccccc1 (stereo not given)	i	i	i	i	i	nt	i	i
CC1(C)CC(=O)c2sc(NC(=O)c3ccco3)nc2C1	i	i	i	i	i	nt	nt	nt
c1ccc2c(c1)nc(N1CCCCC1)c1ccccc12	i	i	7.6*	i	i	54%*	84%*	i
COc1ccc(OC)c(/C=C/c2[nH]c(=O)[nH]c(=O)c2[N+](=O)[O-])c1	nt	nt	10*	nt	i	34%*	i	i
COc1ccc(CCn2nnnc2CN2CCN(C(=O)c3ccco3)CC2)cc1OC	i	i	i	i	i	nt	nt	nt
COc1ccc(-c2csc(Nc3ccc(S(=O)(=O)Nc4cc(C)on4)cc3)n2)cc1	i	i	15*	i	i	30%*	36%*	i
O=C(CCN1CCN2CCCC2C1)N1c2ccccc2Sc2ccc(Cl)cc21 (stereo not given)	i	i	i	i	i	nt	nt	nt
Cc1ccc(CCNC(=O)CNC(=O)c2cccs2)cc1	i	i	i	i	i	nt	nt	nt
Cc1nc(-c2ccccc2)sc1C(=O)/C=C/c1ccc(Cl)cc1	i	i	12*	i	i	7.5%*	30%*	16%*
O=C(c1cccc(F)c1)N1CCCC(C(=O)N2CCN(c3ccccc3)CC2)C1 (stereo not given)	i	i	i	i	i	nt	nt	nt
CC(C)CCNC(=O)C(c1ccco1)N(CCCO)C(=O)Cn1nnc(-c2ccc(F)cc2)n1 (stereo not given)	i	i	i	i	i	nt	nt	nt
Cc1cc(C)n(-c2ccc(C(=O)Nc3cc(S(=O)(=O)N(C)C)ccc3Cl)cc2)n1	i	i	i	i	i	nt	nt	nt
CCOC(=O)C1CCN(Cc2nc3ccccc3c(=O)n2-c2ccc(OCC)cc2)CC1	nt	nt	6.1*	nt	i	6.5%*	i	i
Cc1c(N=NC2=C(O)CC(C)(C)CC2=O)cc2c(c1[N+](=O)[O-])C(C)(C)CC2(C)C	i	i	7.4*	i	i	28%*	i	i
COc1nc(Nc2cccc(C)c2)nc(N2CCCCC2)n1	i	i	i	i	i	i	i	i
CCCOc1ccc(C(C)=O)cc1CSc1nc(O)cc(=O)[nH]1	i	i	i	i	i	nt	nt	nt
Cc1ccc(CN(Cc2cc3cc4c(cc3[nH]c2=O)OCCO4)Cc2nnnn2Cc2ccco2)cc1	i	i	12*	i	i	i	i	16%*
SMILES	MrgX1 agonist	MrgX1 antag	RGS4 inh	MrgX1 allo act	RGS4 pot	RGS4 inh valid	RGS4 uninduced	M3R basal Ca ctr
Oc1ccc(N=Nc2cccc(C(F)(F)F)c2)cc1C=Nc1ccc(N2CCOCC2)cc1	i	i	9.7*	i	i	28%*	46%*	i
CCCCOc1ccc(/C=c2\sc3ncnn3c2=O)cc1	i	i	i	i	i	i	i	i
O=C(Cc1ccc(NC2=NC3CS(=O)(=O)CC3S2)cc1)NCCc1ccccc1 (stereo not given)	i	i	i	i	i	nt	nt	nt
CC(=O)Nc1cccc(C(=O)/C=C/c2ccc(Br)cc2)c1	i	i	7.2*	i	i	i	i	i
CCN(CC)C(=O)Cn1cnc2sc(C)c(S(=O)(=O)N3CCC(C)CC3)c2c1=O	i	i	i	i	i	nt	nt	nt
COc1ccc(C(=O)N2CCc3[nH]nc(-c4ccccc4)c3C2)cc1	i	i	i	i	i	nt	nt	nt
COc1ccc(CCC(C)NC(=O)Cc2ccc(OC)c(OC)c2)c(OC)c1 (stereo not given)	i	i	i	i	i	nt	nt	nt
Cc1noc(C)c1C(=O)NCCc1c(C)[nH]c2ccccc12	i	i	i	i	i	nt	nt	nt
CCOC(=O)CSC1=N/C(=C\c2ccc(OC)c(OC)c2)C(=O)N1C	i	i	i	i	i	nt	nt	nt
C/C(=N/Nc1ccc([N+](=O)[O-])cc1)c1ccc(C)cc1C	i	i	i	i	i	nt	nt	nt
O=C(c1ccc2[nH]c(=O)c(=O)[nH]c2c1)N1CCc2ccccc2C1	i	i	i	i	i	nt	nt	nt
COC(OC)c1ccnc(-c2ccc(OC(C)=O)cc2)n1	i	i	i	i	i	nt	nt	nt
CC(=O)Nc1cccc(C(=O)/C=C/c2ccc(N(C)C)cc2)c1	63*	i	i	i	i	i	i	156%*
COc1ccc(C(=O)NCC(=O)N2CCCCC2)cc1OC	i	i	i	i	i	nt	nt	nt
